Assay [1] has as its target Sodium-dependent serotonin transporter (Rattus norvegicus, UniProt P31652). Nature of the assay: In vitro for its binding affinity for serotonin transporter RB5-HT-T in rat cortical membranes. It counts as cell membranes. An outline of the steps:
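Serotonin transporter affinity (RB5-HT-T). Compound tested at six concentrations in triplicate. Ki calculated from IC50 by Cheng–Prusoff and given as the mean of 2–3 experiments.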

The target in assay [2] is T1, 5-hydroxytryptamine receptor 1A (Homo sapiens) (UniProt P08908).
T1 sequence (whole entry): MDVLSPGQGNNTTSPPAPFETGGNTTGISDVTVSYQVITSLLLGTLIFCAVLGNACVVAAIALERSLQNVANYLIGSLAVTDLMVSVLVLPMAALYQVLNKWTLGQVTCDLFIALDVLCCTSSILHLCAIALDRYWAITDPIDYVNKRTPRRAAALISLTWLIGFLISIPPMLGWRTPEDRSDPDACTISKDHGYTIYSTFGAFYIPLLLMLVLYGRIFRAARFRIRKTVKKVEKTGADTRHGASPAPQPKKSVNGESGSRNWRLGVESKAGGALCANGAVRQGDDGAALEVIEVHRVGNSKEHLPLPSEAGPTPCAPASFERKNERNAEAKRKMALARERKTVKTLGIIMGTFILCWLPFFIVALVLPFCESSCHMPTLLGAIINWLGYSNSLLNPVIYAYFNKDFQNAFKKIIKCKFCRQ
The assay can be described thus: Binding affinity for 5-hydroxytryptamine 1A receptor was determined by incubating human 5-hydroxytryptamine 1A receptor transfected CHO cells with [3H]8-OH-DPAT. The assay is classed as cell-based. Also on record: concentration or dose not given beside the values. The conditions noted are these: concentration not given here. An outline of the steps: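 Displacement of [3H]-8-OH-DPAT binding in CHO cells transfected with human 5-HT1A receptors. Test compound at six concentrations, triplicate wells per experiment. IC50 converted to Ki (Cheng–Prusoff) and reported as the mean of 2–3 independent experiments.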

The target of assay [3] is Adrenergic receptor alpha-1 (Rattus norvegicus) (UniProt P15823+P23944+P43140). Nature of the assay: In vitro inhibition of [3H]prazosin binding to rat Alpha-1 adrenergic receptors on cortical membranes at 1 uM. It counts as cell membranes. As to conditions: Membrane.
Assay [4] has as its target T2, Adrenergic receptor alpha-1 (Rattus norvegicus, UniProt P15823+P23944+P43140).
T2 sequence (P15823 whole entry): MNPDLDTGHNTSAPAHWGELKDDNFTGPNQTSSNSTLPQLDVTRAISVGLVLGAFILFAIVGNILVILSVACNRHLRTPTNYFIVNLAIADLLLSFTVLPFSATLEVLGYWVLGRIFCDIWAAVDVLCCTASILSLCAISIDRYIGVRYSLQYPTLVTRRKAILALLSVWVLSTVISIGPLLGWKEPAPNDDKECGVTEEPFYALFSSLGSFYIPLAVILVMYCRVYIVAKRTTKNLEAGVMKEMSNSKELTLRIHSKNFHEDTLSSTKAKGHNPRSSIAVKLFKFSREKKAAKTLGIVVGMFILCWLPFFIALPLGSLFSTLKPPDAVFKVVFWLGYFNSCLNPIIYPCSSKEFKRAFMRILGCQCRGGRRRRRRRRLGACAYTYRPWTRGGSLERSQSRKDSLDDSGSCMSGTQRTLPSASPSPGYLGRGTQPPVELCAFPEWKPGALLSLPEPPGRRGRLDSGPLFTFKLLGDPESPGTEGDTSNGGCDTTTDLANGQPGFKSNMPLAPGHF
T2 sequence (P23944 whole entry): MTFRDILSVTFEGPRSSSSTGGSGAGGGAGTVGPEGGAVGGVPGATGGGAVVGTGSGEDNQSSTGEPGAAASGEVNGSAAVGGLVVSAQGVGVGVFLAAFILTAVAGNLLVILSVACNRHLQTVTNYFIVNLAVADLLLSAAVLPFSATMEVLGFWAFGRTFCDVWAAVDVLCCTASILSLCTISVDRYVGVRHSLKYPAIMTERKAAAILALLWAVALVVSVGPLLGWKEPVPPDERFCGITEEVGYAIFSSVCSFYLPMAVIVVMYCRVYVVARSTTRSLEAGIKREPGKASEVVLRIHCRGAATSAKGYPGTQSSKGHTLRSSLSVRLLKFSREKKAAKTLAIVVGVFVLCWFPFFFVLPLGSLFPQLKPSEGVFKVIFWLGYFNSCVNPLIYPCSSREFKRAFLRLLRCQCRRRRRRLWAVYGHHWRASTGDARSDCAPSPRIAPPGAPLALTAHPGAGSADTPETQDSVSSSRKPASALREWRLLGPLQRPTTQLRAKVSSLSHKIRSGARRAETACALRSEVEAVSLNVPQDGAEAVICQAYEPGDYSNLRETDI
T2 sequence (P43140 whole entry): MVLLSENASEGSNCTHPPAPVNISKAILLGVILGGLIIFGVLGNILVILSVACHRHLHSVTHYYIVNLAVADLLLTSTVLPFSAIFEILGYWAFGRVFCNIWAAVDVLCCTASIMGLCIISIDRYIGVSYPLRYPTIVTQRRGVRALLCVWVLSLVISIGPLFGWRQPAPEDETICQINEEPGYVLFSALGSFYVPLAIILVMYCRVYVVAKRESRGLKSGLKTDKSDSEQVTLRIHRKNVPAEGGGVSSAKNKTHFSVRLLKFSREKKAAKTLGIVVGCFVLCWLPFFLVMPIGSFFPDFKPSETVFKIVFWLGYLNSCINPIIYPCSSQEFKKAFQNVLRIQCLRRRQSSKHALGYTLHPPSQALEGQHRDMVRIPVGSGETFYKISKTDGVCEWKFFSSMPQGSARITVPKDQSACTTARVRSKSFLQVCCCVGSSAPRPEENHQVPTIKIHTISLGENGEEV
The assay can be described thus: Binding affinity at Alpha-1 adrenergic receptors on rat cortical membranes by [3H]prazosin displacement. An outline of the steps: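 Rat cortical membranes incubated with [3H]-prazosin and test compound. Six concentrations per experiment, each run in triplicate; Ki derived from IC50 by the Cheng–Prusoff method and given as the mean of 2–3 experiments.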

These results are taken from ChEMBL document CHEMBL1134143, “Studies towards the next generation of antidepressants. Part 1: Indolylcyclohexylamines as potent serotonin reuptake inhibitors” (Bioorg Med Chem Lett, 2001).

As a reminder, the Ki is the dissociation constant of the complex between target and ligand, obtained from inhibition or displacement. For orientation: inhibition means how much of the control response was suppressed.

Sodium-dependent serotonin transporter, sequence (P31652 whole entry): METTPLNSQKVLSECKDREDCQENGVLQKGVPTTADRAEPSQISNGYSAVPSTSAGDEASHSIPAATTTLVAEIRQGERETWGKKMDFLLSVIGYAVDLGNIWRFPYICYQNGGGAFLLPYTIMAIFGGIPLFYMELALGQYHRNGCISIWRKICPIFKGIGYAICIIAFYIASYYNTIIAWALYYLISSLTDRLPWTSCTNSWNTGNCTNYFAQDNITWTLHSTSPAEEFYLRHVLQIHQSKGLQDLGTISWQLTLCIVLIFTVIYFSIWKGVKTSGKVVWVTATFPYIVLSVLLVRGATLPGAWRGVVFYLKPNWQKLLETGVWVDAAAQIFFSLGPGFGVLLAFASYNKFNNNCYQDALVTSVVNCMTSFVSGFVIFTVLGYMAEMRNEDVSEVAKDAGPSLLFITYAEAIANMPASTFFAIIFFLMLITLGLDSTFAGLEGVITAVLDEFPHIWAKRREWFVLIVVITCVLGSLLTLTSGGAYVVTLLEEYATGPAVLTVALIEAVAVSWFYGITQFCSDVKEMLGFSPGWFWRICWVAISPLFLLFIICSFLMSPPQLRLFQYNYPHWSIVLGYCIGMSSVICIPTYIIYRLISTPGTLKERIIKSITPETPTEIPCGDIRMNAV

`COc1ccc2c(c1)CN([C@H]1CC[C@@H](c3c[nH]c4ccc(C#N)cc43)CC1)CC2` gave a Ki in assay [1] of 0.0008 µM. The values for the inhibition in assay [2] and in assay [3] were 26% and 11%, respectively.
`Fc1ccc2[nH]cc(CCCN3CCc4ccccc4C3)c2c1` showed an inhibition in assay [2] of 48%.
As to `c1ccc(CN[C@H]2CC[C@H](c3c[nH]c4ccccc43)CC2)cc1`, the Ki in assay [1] turned out to be 0.107 µM. Also, the figures for the inhibition in assay [2] and in assay [3] were 32% and 64%, respectively.
In the same order, the values of `N#Cc1ccc2[nH]cc([C@H]3CC[C@@H](N4CCCCC4)CC3)c2c1` are 0.022 µM, 0% and 3%.
For the compound `COc1ccc2c(c1)CN([C@H]1CC[C@H](c3c[nH]c4ccc(C#N)cc43)CC1)CC2`, the Ki in assay [1] was found to be 0.012 µM; in assay [4], 0.113 µM. Moreover, the inhibition in assay [2] worked out at 48%.
Regarding `N#Cc1ccc2[nH]cc([C@H]3CC[C@H](NCCc4ccccc4)CC3)c2c1`, the Ki in assay [1] was determined as 0.00198 µM. Further, the figures for the inhibition in assay [2] and in assay [3] were 0% and 56%, respectively.
`N#Cc1ccc2[nH]cc([C@H]3CC[C@@H](NCCc4ccccc4)CC3)c2c1` yielded a Ki in assay [1] of 0.0075 µM. For the same compound, the inhibition stood at 0% in assay [2] and 40% in assay [3].
For `N#Cc1ccc2[nH]cc(C3=CCC(N4CCCCC4)CC3)c2c1` (configuration not stated), in that order: 0.178 µM, 0% and 10%.
In the same order, the values of `Fc1ccc2[nH]cc([C@H]3CC[C@H](NCc4ccccc4)CC3)c2c1` are 0.016 µM, 11% and 8%.
In assay [1], `COc1cccc2c1CCN([C@H]1CC[C@@H](c3c[nH]c4ccc(C#N)cc43)CC1)C2` had a Ki of 0.00061 µM. Further, the inhibition in assay [2] worked out at 7%.
Take `N#Cc1ccc2[nH]cc([C@H]3CC[C@@H](NCc4ccccc4)CC3)c2c1`: affinity in assay [1] was put at a Ki of 0.0075 µM. The inhibition worked out at 15% in assay [2] and 17% in assay [3].
In the same order, the values of `N#Cc1ccc2[nH]cc(C3=CCC(NCc4ccccc4)CC3)c2c1` (configuration not stated) are 0.00313 µM, 87% and 27%.
In the same order, the values of `COc1ccc2c(c1)CCN([C@H]1CC[C@@H](c3c[nH]c4ccc(C#N)cc43)CC1)C2` are 0.0001 µM, 21% and 11%.
With `COc1ccc2c(c1)CCN([C@H]1CC[C@H](c3c[nH]c4ccc(C#N)cc43)CC1)C2`, the Ki amounted to 0.008 µM in assay [1] and 0.228 µM in assay [4]. The compound also displayed an inhibition in assay [2] of 74%.
Compound `N#Cc1ccc2[nH]cc([C@H]3CC[C@H](NCc4ccccc4)CC3)c2c1` had a Ki in assay [1] of 0.025 µM. The inhibition in assay [2] stood at 37%; in assay [3] it was 28%.
On to `COc1cccc2c1CCN([C@H]1CC[C@H](c3c[nH]c4ccc(C#N)cc43)CC1)C2`, for which the Ki in assay [1] came out at 0.012 µM. In assay [2], this compound returned an inhibition of 47%.
For the compound `N#Cc1ccc2[nH]cc([C@H]3CC[C@@H](N4CCc5ccccc5C4)CC3)c2c1`, the Ki in assay [1] came to 0.00123 µM; in assay [4], 0.337 µM. The compound also showed an inhibition in assay [2] of 0%.
Take `Fc1ccc2[nH]cc([C@H]3CC[C@@H](NCc4ccccc4)CC3)c2c1`: the Ki in assay [1] came to 0.021 µM. Further, the figures for the inhibition in assay [2] and in assay [3] were 3% and 9%, respectively.
In the same order, the values of `c1ccc(CN[C@H]2CC[C@@H](c3c[nH]c4ccccc43)CC2)cc1` are 0.855 µM, 0% and 21%.
In assay [4], `COc1ccc2c(c1)CCN(CCCc1c[nH]c3ccc(F)cc13)C2` had a Ki of 0.058 µM.
Take `N#Cc1ccc2[nH]cc([C@H]3CC[C@H](N4CCCCC4)CC3)c2c1`: the affinity in assay [1], expressed as Ki, was 0.152 µM. Also, the inhibition in assay [2] turned out to be 0%; in assay [3], 14%.
For the compound `COc1cccc2c1CN([C@H]1CC[C@@H](c3c[nH]c4ccc(C#N)cc43)CC1)CC2`, affinity in assay [1] was put at a Ki of 0.00101 µM. Besides, the inhibition in assay [2] was found to be 14%.
In turn, `N#Cc1ccc2[nH]cc(C3=CCC(NCCc4ccccc4)CC3)c2c1` (configuration not stated) came in with a Ki in assay [1] of 0.00154 µM. Further, the inhibition in assay [2] amounted to 41%; in assay [3], 32%.
Consider `N#Cc1ccc2[nH]cc([C@H]3CC[C@H](N4CCc5ccccc5C4)CC3)c2c1`, for which the Ki in assay [1] is 0.01 µM; in assay [4] it was 0.088 µM. In assay [2], this compound returned an inhibition of 10%.
Take `COc1cccc2c1CN([C@H]1CC[C@H](c3c[nH]c4ccc(C#N)cc43)CC1)CC2`: in assay [1], the affinity corresponds to a Ki of 0.0075 µM. The inhibition in assay [2] was 46%.
